Bioassay records deposited in PubChem by Sanford-Burnham Center for Chemical Genomics.
NadD block: inhibitors of Staphylococcus aureus NadD | purified NadD enzyme, colorimetric absorbance read-out | inhibition, % at 20 µM | 360,000 tested, 0.78% active; in the data active = inhibition above about 26%
SUMO1 PPI mod: SUMO1-SIM interaction modulation; P63165; SUMO1 binding to a labelled peptide, TR-FRET, 1 h; inhibition, % at 20 µM; 360,000 tested, 0.33% active; AID 602429; in the data active = inhibition above about 37%
Target sequence (P63165 whole entry, looked up): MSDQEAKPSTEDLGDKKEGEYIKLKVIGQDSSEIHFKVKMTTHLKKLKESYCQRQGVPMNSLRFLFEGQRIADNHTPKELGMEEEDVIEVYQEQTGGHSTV
Scp-1 inhibitor: Scp-1 (human) phosphatase inhibition; Q9GZU7; Recombinant Scp1, phosphopeptide, malachite green phosphate absorbance; inhibition, % at 20 µM; 340,000 tested, 0.88% active; AID 493091;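 active = inhibition above about 50% at 20 µM, limit read from the data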
Target sequence (Q9GZU7 76-261 limits assumed): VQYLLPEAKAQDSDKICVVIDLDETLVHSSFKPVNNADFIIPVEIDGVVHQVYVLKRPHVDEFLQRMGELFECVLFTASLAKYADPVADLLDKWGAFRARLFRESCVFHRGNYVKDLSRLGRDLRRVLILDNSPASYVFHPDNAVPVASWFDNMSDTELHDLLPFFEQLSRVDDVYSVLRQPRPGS
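Assay system: SCP-1 catalytic fragment, aa 76-261 | Buffer or medium: Tris acetate buffer pH 5.5 with MgCl2 and Tween-20 | Compound: One concentration, 20 µM, with 1.0% DMSO | Also added: Phospho 17-mer peptide substrate | Signal: Absorbance at 630 nm | Incubation: 45 min enzyme reaction at room temperature | Measure: % inhibition of SCP-1 phosphate liberation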
DNMT1 inh: blocks human DNA methyltransferase DNMT1; DNMT1 molecular beacon, Hinp1I cleavage, fluorescence; inhibition (reported as % activation of signal), % at 10 µM; 360,000 tested, 0.83% active; AID 588458; in the data active = inhibition above about 50%
LMPTP inh: LMPTP (human) inhibition. P24666. recombinant LMPTP-A, OMFP fluorogenic substrate, fluorescence intensity. inhibition, % at 20 µM. 360,000 tested, 0.22% active;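 active = compounds that cut the enzyme signal by at least half of the control window in the single-dose screen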
Target sequence (P24666 whole entry, looked up): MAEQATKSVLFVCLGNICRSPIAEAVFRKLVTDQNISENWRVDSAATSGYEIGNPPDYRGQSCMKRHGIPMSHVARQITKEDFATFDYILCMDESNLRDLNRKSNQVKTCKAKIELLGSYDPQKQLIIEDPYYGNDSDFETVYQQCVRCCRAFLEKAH
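Material: LMPTP-A; amount: 0.625 nM enzyme; doses: single 20 µM dose; times: reaction 50 min, room temperature, dark; technique: fluorescence intensity of OMFP turnover product; benchmarks: no-enzyme and uninhibited controls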
STEP inh: STEP (human) phosphatase inhibition | P54829 | AID 588621 | 360,000 tested, 0.25% active | recombinant STEP, OMFP fluorogenic substrate, fluorescence | inhibition, % at 20 µM;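 active = inhibition at 20 µM, scaled per plate between control wells, above about 37%, limit read from the data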
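Assay system: isolated STEP enzyme. Buffer or medium: pH 6.0 Bis-Tris with DTT and Tween 20. Also added: fluorogenic phosphatase substrate OMFP at 25 µM final. Dosing: 20 µM, 1% DMSO. Timing: 20 min reaction, room temperature, in the dark. Measured by: fluorescence intensity, excitation 480 nm, emission 540 nm. Evaluation: normalized % inhibition.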
DNMT1 interf DR: counter-screen for DNMT1 inhibitors: spectral interference, dose response; shares compounds with DNMT1 inh; molecular beacon fluorescence; IC50, µM; 200 tested, under 10 active; AID 602382; call rule not given here
DNMT1 inh conf: confirmation of human DNMT1 inhibitors; shares compounds with DNMT1 inh; DNMT1 molecular beacon HinP1I cleavage, fluorescence; inhibition, % at 10 µM; 2,300 tested, 8% active; AID 602385;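 active = average inhibition of at least 30% in the single-concentration confirmation test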
Beacon interf: beacon fluorescence artifact counter-screen. shares compounds with DNMT1 inh. DNMT1 molecular beacon spectral interference counterscreen, fluorescence 485/520. activation (fluorescence interference), % at 10 µM. 2,300 tested, 1% active. AID 602387;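 active = activation of at least 30% at 10 µM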;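 note: DNMT1 catalytic domain with a HinP1I cleavage step and a FAM/dabcyl DNA beacon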
Each line names hits and unclear results; the compound was inactive in the other large screens (follow-up assays come after a bar, where shown). Only some compounds are listed: those with a hit (about 2.4% of all), similar ones and a draw of the others.

CCS(=O)(=O)C1=NN2C(=N)/C(=C\c3ccc(SCc4ccco4)o3)C(=O)N=C2S1	SUMO1 PPI mod 50, Scp-1 inhibitor 77, DNMT1 inh 99 | DNMT1 interf DR inactive | DNMT1 inh conf 50 | Beacon interf inactive
Cc1nc(NC(=O)CN2CCCCC2)sc1C(=O)N(C)C	none
O=c1c2c([nH]c3ccccc13)C(=C1CCCC1)CC2	DNMT1 inh 91.9, LMPTP inh 59.2 | DNMT1 inh conf inactive | Beacon interf inactive
O=C(Nc1ccn(CCCNCc2ccccc2)c(=O)n1)OCc1ccccc1	none
COc1ccc(O)c(-c2cc(-c3ccccc3[N+](=O)[O-])[nH]n2)c1	DNMT1 inh 86.4 | DNMT1 inh conf inactive | Beacon interf inactive
CCOc1cccc2cc(-c3nnc(NCc4ccc5c(c4)OCO5)s3)c(=O)oc12	DNMT1 inh 70 | DNMT1 inh conf inactive | Beacon interf inactive
CCCOc1ccc(Cc2nn3c(=O)/c(=C/c4ccco4)sc3nc2=O)cc1	DNMT1 inh 86 | DNMT1 inh conf inactive | Beacon interf inactive
Cc1ccc(-c2nc3ccccc3o2)cc1NC(=S)NC(=O)/C=C/c1ccco1	none
CCCCOc1ccc(/C=C/C(=O)OCC(=O)NC(=O)NCC(C)C)cc1OCC	none
O=C(N/N=C/c1cccc(O)c1)c1cc(-c2ccc3c(c2)OCO3)n[nH]1	none
Cc1ccc(S(=O)(=O)N2CCCC2CNC(=O)C(=O)Nc2ccc(F)cc2)cc1 (stereo unspecified)	DNMT1 inh 54 | DNMT1 inh conf inactive | Beacon interf inactive
O=C(CCN1C(=O)c2ccccc2C1=O)NC(=S)Nc1ccccc1Cl	none
CC1(C(=O)Nc2ccc3nc[nH]c3c2)CCN1C(=O)C1(c2ccccc2)CC1 (stereo unspecified)	DNMT1 inh 101.1 (no result: Scp-1 inhibitor) | DNMT1 inh conf inactive | Beacon interf inactive
N=C1/C(=C\c2coc3ccccc3c2=O)C(=O)N=C2SC(c3ccncc3)=NN12	none
CCCNC(=O)NNC(=O)c1ccc(F)cc1	none
O=C(NNC(=O)c1cc(-c2ccccc2)nc2ccccc12)c1csc(N2CCOCC2)n1	none
CCCc1nnc(NS(=O)(=O)c2ccc(OC)cc2)s1	DNMT1 inh 72 | DNMT1 inh conf inactive | Beacon interf inactive
CCN(C(=O)CSc1nc2ccc(OC)cc2[nH]1)c1c(N)n(Cc2ccccc2)c(=O)[nH]c1=O	none
CCOc1cc(C(=S)N2CCCC2)ccc1OCC(=O)Nc1c(C)cc(C)cc1C	none
COCCNC(=S)N1CCN(Cc2cccc(OC)c2)CC1	none
COc1ccc(NC(=O)CCn2c(=S)[nH]c3ccccc3c2=O)cc1Cl	DNMT1 inh 54.4, LMPTP inh 48.9 (no result: Scp-1 inhibitor) | DNMT1 inh conf inactive | Beacon interf inactive
Cc1cc(-c2ccco2)c(C#N)c2nc3ccccc3n12	Scp-1 inhibitor 66, DNMT1 inh 69, LMPTP inh 73 | DNMT1 inh conf inactive | Beacon interf inactive
Cc1ccc(NC(=O)CSc2nsc(SCC(=O)Nc3ccc(C)cc3C)c2C#N)c(C)c1	DNMT1 inh 52 | DNMT1 inh conf inactive | Beacon interf inactive
COc1cccc(C(=O)COC(=O)c2n[nH]c(=O)c3ccccc23)c1	none
COc1ccc(S(=O)(=O)N2CCCC2CNC(=O)C(=O)Nc2ccc(C)cc2)cc1 (stereo unspecified)	none
COc1ccc(-c2cc(C(=O)Nc3cc(Cl)ccc3O)no2)cc1	DNMT1 inh 53.8, LMPTP inh 65.5 | DNMT1 inh conf inactive | Beacon interf inactive
CCN(CC1COc2ccccc2O1)C(=S)Nc1ccccc1 (stereo unspecified)	none
N#CC(C(=O)Nc1ccc(Cl)c(Cl)c1)=C1Nc2ccccc2N1	DNMT1 inh 65 | DNMT1 inh conf inactive | Beacon interf inactive
